# TAAR1 antag: human TAAR1 antagonists, primary screen, Fluo-8 calcium fluorescence, CHO RD-HGA16 cells; 360,000 compounds, 1.5% hits; Trace amine-associated receptor 1 (Homo sapiens), Q96RJ0; antagonist; inhibition, % at 3 µM;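 active = inhibition above a per-plate cutoff, the mean inhibition of test compounds on that plate plus 3 SD, cut at about 49% in these data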;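 note: 0% = DMSO plus EC80 beta-PEA response and 100% = DMSO alone without agonist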
#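 System: RD-HGA16 CHO cells with stable hTAAR1 and Gα16 | Probe or stimulus: EC80 β-phenethylamine stimulus | Dosing: 3 µM, single point | Times: Dye loading 75 min at 37 °C, then 30 min room temperature | Measured by: Fluo-8 calcium-sensitive fluorescence | Read-out basis: % inhibition of agonist calcium response | Replicates: n of 1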
# TAAR1 ag: human TAAR1 agonists, primary screen, Fluo-8 calcium fluorescence, CHO RD-HGA16 cells; Trace amine-associated receptor 1 (Homo sapiens), Q96RJ0; vehicle wells 0%, saturating PEA agonist 100%; activation, % at 3 µM; 360,000 compounds, 0.99% hits; AID 624467, 2012;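 active = activation above the mean activation of all test compounds in the run plus 3 SD, cut at about 38% in these data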
#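 Assay system – CHO-derived RD-HGA16 cells with stable Gα16 and human TAAR1 · Compound dosing – one-point dosing at 3 µM (nominal) · Incubation – 17-24 h seeding, 75 min 37 °C dye, 30 min RT · Measured by – kinetic Fluo-8 calcium fluorescence · Control set – DMSO vehicle as 0%, PEA at EC100 as 100% · Repeats – single well for each compound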
# OX1R antag-1: antagonists of human orexin 1 receptor (OX1R). AID 485270, 2010. inhibition, % at 6.6 µM. OX1R-expressing cells, FRET antagonist read-out. Orexin/Hypocretin receptor type 1 (Homo sapiens), O43613. 330,000 compounds, 1.8% hits; in the data active = inhibition mostly above about 38%, no sharp cut-off; inactive = mostly below about 40%;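 note: 0% = agonist challenge alone and 100% = reference antagonist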
# Target sequence (O43613 whole entry, looked up): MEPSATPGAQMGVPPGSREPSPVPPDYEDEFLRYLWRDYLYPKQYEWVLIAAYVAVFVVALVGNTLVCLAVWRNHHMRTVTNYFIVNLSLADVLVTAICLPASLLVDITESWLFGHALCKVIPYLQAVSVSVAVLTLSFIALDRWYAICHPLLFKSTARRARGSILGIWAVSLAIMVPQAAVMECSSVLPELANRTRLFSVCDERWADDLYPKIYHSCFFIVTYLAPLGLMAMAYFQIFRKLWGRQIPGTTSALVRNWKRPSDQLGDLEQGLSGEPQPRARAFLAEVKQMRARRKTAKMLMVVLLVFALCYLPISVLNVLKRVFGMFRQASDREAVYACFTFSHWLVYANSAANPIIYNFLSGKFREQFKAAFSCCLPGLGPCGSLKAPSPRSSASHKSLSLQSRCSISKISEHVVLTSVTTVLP
# CHO parental Ca: ATP-evoked calcium signal inhibitors, parental CHO, primary screen, counter-screen for OX1R antagonist project, cell-based, fluorescence, Fluo-8 calcium dye | inhibition, % at 5.6 µM | parental CHO-K1, ATP-induced calcium, Fluo-8 fluorescence | AID 463079, 2010 | 330,000 compounds, 0.63% hits;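 active = inhibition above that plate's mean sample inhibition plus 3 SD, cut at about 26% in these data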;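 note: 0% = ATP-challenged DMSO wells and 100% = DMSO wells without ATP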
#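 test system = CHO parental line | reagent = ATP stimulus | measured by = intracellular calcium via Fluo-8 no-wash fluorescent dye | control set = ATP and no-ATP DMSO wells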
# OX1R antag-2: OX1R (HCRTR1) antagonists, primary screen, fluorescence, CHO/OX1R cells, Fluo-8 calcium, orexin A | AID 434989, 2010 | 330,000 compounds, 0.43% hits | inhibition, % at 5 µM | Fluo-8 calcium fluorescence | Orexin/Hypocretin receptor type 1 (Homo sapiens), O43613;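 active = inhibition above its plate's threshold, mean inhibition of all tested compounds on the plate plus 3 SD, cut at about 37% in these data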;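 note: 0% = orexin A challenge wells and 100% = SB-334867-A antagonist wells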
# TAAR1 nonsel count: nonselective antagonists in TAAR1 counter-screen cells, counter-screen for hTAAR1 antagonist project, cell-based, fluorescence, calcium. counterscreen cell line, antagonist mode. shares compounds with TAAR1 antag. 2,400 compounds, 77% hits. AID 651780, 2012. inhibition, % at 3 µM; in the data active = inhibition above about 22%;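 note: CHO-Ga16 host cells stimulated with ATP at an EC80 level; 0% = agonist EC80 plus vehicle and 100% = vehicle without agonist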
# TAAR1 antag conf: human TAAR1 antagonists, retest of hits, confirmation, cell-based, fluorescence; shares compounds with TAAR1 antag; TAAR1-expressing cells, fluorescence antagonist read-out; inhibition, % at 3 µM; 2,400 compounds, 40% hits; in the data active = inhibition above about 49%;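 note: CHO-Ga16 host cells challenged with agonist PEA near its EC80; 0% = agonist at EC80 plus vehicle and 100% = vehicle with no agonist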
# Ga16 ag counter: calcium activation in Ga16-expressing cells, counter-screen for TAAR1 antagonist project, cell-based, fluorescence | shares compounds with TAAR1 antag | agonist counterscreen | activation, % at 3 µM | 2,400 compounds, 18% hits | AID 651953, 2012; in the data active = activation above about 12%;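 note: 0% = vehicle wells and 100% = saturating stimulus response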
# TAAR1 ag count: TAAR1 activation by candidate antagonists – cell-based, fluorescence, counter-screen for TAAR1 antagonist project; AID 651955, 2012; activation, % at 3 µM; hTAAR1 cell line, agonist mode; shares compounds with TAAR1 antag; 2,400 compounds, 2% hits; in the data active = activation above about 37%;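 note: CHO cells stably expressing TAAR1 with calcium dye readout; 0% = DMSO vehicle and 100% = full agonist response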
# * hit, by the source's call; nt = not tested or not shown. Only some compounds are listed: those with a hit (about 3.9% of all), similar ones and a draw of the others.
SMILES,TAAR1 antag,TAAR1 ag,OX1R antag-1,CHO parental Ca,OX1R antag-2,TAAR1 nonsel count,TAAR1 antag conf,Ga16 ag counter,TAAR1 ag count
COc1ccc(-c2csc(NC(=O)C3COc4ccccc4O3)n2)cc1OC (stereo unspecified),62*,5,15,0,-21,29*,40,7,5
Cn1nc(C2CC2)cc1NC(=O)C1(C)CCN1C(=O)Cc1ccc(-c2ccccc2)cc1 (stereo unspecified),20,5,nt,nt,nt,nt,nt,nt,nt
NC(=O)c1ccsc1NC(=O)COC(=O)c1ccncc1,-4,5,nt,nt,nt,nt,nt,nt,nt
O=C(COC(=O)c1ccccc1C(=O)c1ccc(Cl)c([N+](=O)[O-])c1)NC1CCCCCC1,74*,13,21,39*,48*,35*,54*,9,10
Cc1cccc(NC(=O)c2cccc(N3C(=O)C4C5C=CC(C6CC56)C4C3=O)c2)c1 (stereo unspecified),58*,8,6,2,-17,35*,38,10,7
O=[N+]([O-])c1ccc(-c2c(-c3ccccc3)ncc3ccc(F)cc23)cc1,74*,0,15,-25,-1,19,66*,-1,-2
Oc1cccc(Nc2c3ccccc3nc3ccccc23)c1,9,-2,21,1,-8,nt,nt,nt,nt
Cc1cc(Br)ccc1NC(=O)c1ccccc1-c1ccccc1,57*,1,29,-36,-54,3,1,2,2
Cc1cc(N2CCNC[C@H]2C)ccc1N1C[C@@H](C)O[C@@H](C)C1,9,2,nt,nt,nt,nt,nt,nt,nt
O=C(CCc1ccc(S(=O)(=O)N2CCOCC2)cc1)Nc1ccc(F)cc1[N+](=O)[O-],-10,3,10,-8,-8,nt,nt,nt,nt
O=C(NCc1ccc(F)cc1)c1cc(C2CCCCN2S(=O)(=O)c2ccc(F)cc2F)on1 (stereo unspecified),0,1,nt,nt,nt,nt,nt,nt,nt
COc1cccc(CN(C)[C@H]2C[C@H]3c4[nH]c5ccccc5c4CCN3C[C@H]2[C@H](C)O)c1OC,-13,1,nt,nt,nt,nt,nt,nt,nt
CC(C)N1CCC(C)(C(=O)Nc2ccc(Cl)c(Cl)c2)C1 (stereo unspecified),-1,4,nt,nt,nt,nt,nt,nt,nt
COc1ccc(C2c3[nH]c4ccccc4c3C[C@H]3C(=O)N(c4ccccc4C(=O)NCCN4CCOCC4)C(=O)N23)cc1 (stereo partly specified),53*,8,6,-17,-15,20,30,7,4
COC(=O)c1cc(C)nc(Nc2nc(C(N)Cc3ccc(Cl)cc3)cs2)n1 (stereo unspecified),10,9,nt,nt,nt,nt,nt,nt,nt
O=C(Nc1cccnc1)c1ccc(COc2ccccc2Br)cc1,79*,9,1,-7,-22,15,60*,6,9
Cc1ccc(OCC(=O)NNC(=O)C2CCN(c3ncnc4sc(C)c(C)c34)CC2)cc1,50*,8,25,-16,-35,26*,27,11,22
CC(C)(C)NC(=O)NC(=O)COC(=O)Cc1coc2ccc3ccccc3c12,52*,7,11,-23,-28,24*,28,4,2
CCOC(=O)c1c(-c2ccccc2)nnn1-c1nc(OCC)nc(N2CCCCC2)n1,53*,13,7,52*,-25,23*,30,6,6
C[C@H](O)[C@@H]1C(=O)N2CCc3c([nH]c4c(-c5ccccc5)cccc34)[C@@H]2C[C@@H]1N(C)C(=O)/C=C/c1ccccc1,-1,3,nt,nt,nt,nt,nt,nt,nt
CCOC(=O)N/N=C/c1ccccc1F,8,8,7,-9,-5,nt,nt,nt,nt
O=C1C=C(c2ccccc2Oc2ccccc2)C[C@@H](c2ccc(F)cc2)C1,33,2,nt,nt,nt,nt,nt,nt,nt
C=CCN1C(=O)CSc2ccc(C(=O)NCCC3=CCCCC3)cc21,55*,20,13,-21,-31,38*,50*,14*,11
CCOC(=O)c1ccc(Nc2cc(C)nc(-c3ccccc3O)n2)cc1,53*,2,21,-19,-34,26*,40,6,5
O=C(c1ccc(-c2nc3ccccc3s2)o1)N1CCN(c2ccccc2O)CC1,64*,6,17,-19,-20,29*,43,4,3
SMILES,TAAR1 antag,TAAR1 ag,OX1R antag-1,CHO parental Ca,OX1R antag-2,TAAR1 nonsel count,TAAR1 antag conf,Ga16 ag counter,TAAR1 ag count
CC(OC(=O)c1cnccn1)C(=O)Nc1nc(-c2cccc([N+](=O)[O-])c2)cs1 (stereo unspecified),52*,17,17,-14,-22,24*,27,7,4
COc1ccc2c(c1)c1nnc(SCC(=O)Nc3ccccc3F)nc1n2C,-7,3,11,-15,-11,nt,nt,nt,nt
CC1(C)OC(=O)C2=C(C[C@@H](C3CCCCC3)O[C@H]2c2ccc(Cl)cc2)O1,50*,5,nt,nt,nt,4,13,7,14
Cc1c(Cl)cccc1NC(=S)NCCC(c1ccccc1)c1ccccc1,35,3,28,1,-8,nt,nt,nt,nt
CCn1c(SCC(=O)N2c3ccccc3CCc3ccccc32)nc2c1c(=O)n(C)c(=O)n2C,14,6,11,-13,-22,nt,nt,nt,nt
O/N=C/c1ccc2cccc(OCc3ccccc3)c2n1,3,10,8,-15,-9,nt,nt,nt,nt
Cc1ccc(C(=O)OCc2nnc(-c3ccccc3)o2)s1,-4,4,11,-1,-17,nt,nt,nt,nt
CCCc1cc(C(=O)Nc2ccc(C(=O)c3ccccc3)cc2)n(C)n1,72*,-1,21,-8,-16,34*,55*,7,4
COc1ccc(CCNc2oc(COc3ccccc3Cl)nc2C#N)cc1OC,64*,6,20,0,-8,39*,55*,8,3
COCCN1CCCc2nc(-c3ccc(Br)cc3)ccc21,-17,-1,nt,nt,nt,nt,nt,nt,nt
